# Measurements: ChEMBL document CHEMBL4364301 (Eur J Med Chem, 2019)
# Legend:
# Format in all cases: functional
# LNCaP [1] = experiment: Antiproliferative activity against human LNCAP cells assessed as T/C value at 3.2 uM incubated for 96 hrs by propidium iodide based 2D monolayer assay
# How it was run: (§1)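 Cells were kept in RPMI 1640 with 25 mM HEPES, 10% FCS and gentamicin at 37 °C under 5% CO2, and plated at 4,000-20,000 cells/well. After 24 h recovery, compound in medium or medium alone (control wells) was added at 10 half-log concentrations from 0.0032 to 100 µM, in triplicate, with at most 0.3% DMSO. After 96 h, wells were PBS-washed, stained with 7 µg/ml PI and 0.1% Triton X-100, and fluorescence read at 530/620 nm. IC50 came from a 4-parameter fit, geometric mean.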
# LNCaP [2] = experiment: Antiproliferative activity against human LNCAP cells assessed as T/C value at 3.2 x 10^-1 uM incubated for 96 hrs by propidium iodide based 2D monolayer assay; how it was run: as §1
# CWR22R [3] = experiment: Antiproliferative activity against human 22Rv1 cells assessed as T/C value at 1 uM incubated for 96 hrs by propidium iodide based 2D monolayer assay; how it was run: as §1
# VCaP [4] = experiment: Antiproliferative activity against human VCaP cells assessed as T/C value at 3.2 x 10^-1 uM incubated for 96 hrs by propidium iodide based 2D monolayer assay
# How it was run: (§2)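 VCaP cells in RPMI 1640 with 10% FCS at 37 °C, 5% CO2, seeded 4,000–20,000 cells/well and left 24 h before dosing. Compounds from DMSO stocks were diluted in half-log steps in medium, 10 concentrations 0.0032–100 μM, triplicate wells, max 0.3% DMSO. After 96 h, cells were washed, stained with 7 μg/ml propidium iodide plus 0.1% Triton X-100 for 1–2 h at room temperature, and fluorescence read at ex 530/em 620 nm.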
# DU-145 [5] = experiment: Antiproliferative activity against human DU145 cells assessed as T/C value at 1 x 10^2 uM incubated for 96 hrs by propidium iodide based 2D monolayer assay; how it was run: as §1
# DU-145 [6] = experiment: Antiproliferative activity against human DU145 cells assessed as T/C value at 3.2 x 10^-3 uM incubated for 96 hrs by propidium iodide based 2D monolayer assay
# How it was run: as §1, with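 “After” for “Cells were kept in RPMI 1640 with 25 mM HEPES, 10% FCS and gentamicin at 37 °C under 5% CO2, and plated at 4,000-20,000 cells/well. After”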
# CWR22R [7] = experiment: Antiproliferative activity against human 22Rv1 cells assessed as T/C value at 1 x 10^1 uM incubated for 96 hrs by propidium iodide based 2D monolayer assay; how it was run: as §1
# VCaP [8] = experiment: Antiproliferative activity against human VCaP cells assessed as T/C value at 3.2 uM incubated for 96 hrs by propidium iodide based 2D monolayer assay; how it was run: as §1
# LNCaP [9] = experiment: Antiproliferative activity against human LNCAP cells assessed as T/C value at 1 x 10^2 uM incubated for 96 hrs by propidium iodide based 2D monolayer assay; how it was run: as §1
# CWR22R [10] = experiment: Antiproliferative activity against human 22Rv1 cells assessed as T/C value at 1 x 10^2 uM incubated for 96 hrs by propidium iodide based 2D monolayer assay; how it was run: as §1
# VCaP [11] = experiment: Antiproliferative activity against human VCaP cells assessed as reduction in cell growth incubated for 96 hrs by propidium iodide based 2D monolayer assay; how it was run: as §2
# VCaP [12] = experiment: Antiproliferative activity against human VCaP cells assessed as T/C value at 1 x 10^-1 uM incubated for 96 hrs by propidium iodide based 2D monolayer assay; how it was run: as §1
# LNCaP [13] = experiment: Antiproliferative activity against human LNCAP cells assessed as T/C value at 1 x 10^1 uM incubated for 96 hrs by propidium iodide based 2D monolayer assay; how it was run: as §1
# LNCaP [14] = experiment: Antiproliferative activity against human LNCAP cells assessed as T/C value at 1 uM incubated for 96 hrs by propidium iodide based 2D monolayer assay; how it was run: as §1
# LNCaP [15] = experiment: Antiproliferative activity against human LNCAP cells assessed as T/C value at 1 x 10^-2 uM incubated for 96 hrs by propidium iodide based 2D monolayer assay; how it was run: as §1
# VCaP [16] = experiment: Antiproliferative activity against human VCaP cells assessed as T/C value at 3.2 x 10^-3 uM incubated for 96 hrs by propidium iodide based 2D monolayer assay; how it was run: as §2
# DU-145 [17] = experiment: Antiproliferative activity against human DU145 cells assessed as T/C value at 3.2 x 10^-2 uM incubated for 96 hrs by propidium iodide based 2D monolayer assay
# How it was run: as §1, with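 “After” for “Cells were kept in RPMI 1640 with 25 mM HEPES, 10% FCS and gentamicin at 37 °C under 5% CO2, and plated at 4,000-20,000 cells/well. After”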
# VCaP [18] = experiment: Antiproliferative activity against human VCaP cells assessed as T/C value at 1 uM incubated for 96 hrs by propidium iodide based 2D monolayer assay; how it was run: as §1
# CWR22R [19] = experiment: Antiproliferative activity against human 22Rv1 cells assessed as reduction in cell growth incubated for 96 hrs by propidium iodide based 2D monolayer assay; settings: 22Rv1, 96 h
# How it was run: as §1, with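 “After” for “Cells were kept in RPMI 1640 with 25 mM HEPES, 10% FCS and gentamicin at 37 °C under 5% CO2, and plated at 4,000-20,000 cells/well. After”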
# LNCaP [20] = experiment: Antiproliferative activity against human LNCAP cells assessed as T/C value at 3.2 x 10^-3 uM incubated for 96 hrs by propidium iodide based 2D monolayer assay; how it was run: as §1
# LNCaP [21] = experiment: Antiproliferative activity against human LNCAP cells assessed as T/C value at 3.2 x 10^-2 uM incubated for 96 hrs by propidium iodide based 2D monolayer assay; how it was run: as §1
# CWR22R [22] = experiment: Antiproliferative activity against human 22Rv1 cells assessed as T/C value at 3.2 x 10^1 uM incubated for 96 hrs by propidium iodide based 2D monolayer assay; how it was run: as §1
# DU-145 [23] = experiment: Antiproliferative activity against human DU145 cells assessed as T/C value at 1 uM incubated for 96 hrs by propidium iodide based 2D monolayer assay
# How it was run: as §1, with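 “After” for “Cells were kept in RPMI 1640 with 25 mM HEPES, 10% FCS and gentamicin at 37 °C under 5% CO2, and plated at 4,000-20,000 cells/well. After”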
# VCaP [24] = experiment: Antiproliferative activity against human VCaP cells assessed as T/C value at 1 x 10^-2 uM incubated for 96 hrs by propidium iodide based 2D monolayer assay; how it was run: as §1
# CWR22R [25] = experiment: Antiproliferative activity against human 22Rv1 cells assessed as T/C value at 3.2 x 10^-1 uM incubated for 96 hrs by propidium iodide based 2D monolayer assay; how it was run: as §1
# DU-145 [26] = experiment: Antiproliferative activity against human DU145 cells assessed as T/C value at 1 x 10^-2 uM incubated for 96 hrs by propidium iodide based 2D monolayer assay
# How it was run: as §1, with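 “After” for “Cells were kept in RPMI 1640 with 25 mM HEPES, 10% FCS and gentamicin at 37 °C under 5% CO2, and plated at 4,000-20,000 cells/well. After”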
# DU-145 [27] = experiment: Antiproliferative activity against human DU145 cells assessed as reduction in cell growth incubated for 96 hrs by propidium iodide based 2D monolayer assay; settings: DU-145, 96 h
# How it was run: as §1, with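 “After” for “Cells were kept in RPMI 1640 with 25 mM HEPES, 10% FCS and gentamicin at 37 °C under 5% CO2, and plated at 4,000-20,000 cells/well. After”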
# CWR22R [28] = experiment: Antiproliferative activity against human 22Rv1 cells assessed as T/C value at 3.2 x 10^-2 uM incubated for 96 hrs by propidium iodide based 2D monolayer assay; how it was run: as §1
# DU-145 [29] = experiment: Antiproliferative activity against human DU145 cells assessed as T/C value at 3.2 x 10^1 uM incubated for 96 hrs by propidium iodide based 2D monolayer assay; how it was run: as §1
# CWR22R [30] = experiment: Antiproliferative activity against human 22Rv1 cells assessed as T/C value at 3.2 uM incubated for 96 hrs by propidium iodide based 2D monolayer assay; how it was run: as §1
# VCaP [31] = experiment: Antiproliferative activity against human VCaP cells assessed as T/C value at 1 x 10^1 uM incubated for 96 hrs by propidium iodide based 2D monolayer assay; how it was run: as §1
# CWR22R [32] = experiment: Antiproliferative activity against human 22Rv1 cells assessed as T/C value at 1 x 10^-2 uM incubated for 96 hrs by propidium iodide based 2D monolayer assay; how it was run: as §1
structure (smiles),measurement,setting,value
CC(O)(CSc1cc(C(F)(F)F)cc(C(F)(F)F)c1)C(=O)Nc1cccc(C(F)(F)C(F)(F)F)c1 (racemic),T/C,LNCaP [1],72%
same,T/C,LNCaP [2],111%
same,T/C,CWR22R [3],107%
same,T/C,VCaP [4],109%
same,T/C,DU-145 [5],2%
same,T/C,DU-145 [6],117%
same,T/C,CWR22R [7],9%
same,T/C,VCaP [8],102%
same,T/C,LNCaP [9],7%
same,T/C,CWR22R [10],5%
same,IC50,VCaP [11],8.6 µM
same,IC70,VCaP [11],11.7 µM
same,T/C,VCaP [12],115%
same,T/C,LNCaP [13],8%
same,T/C,LNCaP [14],107%
same,T/C,LNCaP [15],93%
same,T/C,VCaP [16],104%
same,T/C,DU-145 [17],123%
same,T/C,VCaP [18],93%
same,IC50,CWR22R [19],4.2 µM
same,IC70,CWR22R [19],5.41 µM
same,T/C,LNCaP [20],90%
same,T/C,LNCaP [21],99%
same,T/C,CWR22R [22],7%
same,T/C,DU-145 [23],134%
same,T/C,VCaP [24],107%
same,T/C,CWR22R [25],107%
same,T/C,DU-145 [26],121%
same,IC50,DU-145 [27],8.9 µM
same,IC70,DU-145 [27],9.6 µM
same,T/C,CWR22R [28],112%
same,T/C,DU-145 [29],8%
same,T/C,CWR22R [30],75%
same,T/C,VCaP [31],38%
same,T/C,CWR22R [32],109%
CC(O)(COc1ccc(C(F)(F)C(F)(F)F)cc1)C(=O)Nc1cc(C(F)(F)F)cc(C(F)(F)F)c1 (racemic),T/C,LNCaP [1],25%
same,T/C,LNCaP [2],93%
same,T/C,CWR22R [3],107%
same,T/C,VCaP [4],99%
same,T/C,DU-145 [5],-1%
same,T/C,DU-145 [6],101%
same,T/C,CWR22R [7],9%
same,T/C,VCaP [8],45%
same,T/C,LNCaP [9],1%
same,T/C,CWR22R [10],3%
same,IC50,VCaP [11],3 µM
same,IC70,VCaP [11],4.16 µM
same,T/C,VCaP [12],89%
same,T/C,LNCaP [13],9%
same,T/C,LNCaP [14],93%
same,T/C,LNCaP [15],94%
same,T/C,VCaP [16],76%
same,T/C,DU-145 [17],108%
same,T/C,VCaP [18],94%
same,IC50,CWR22R [19],2.5 µM
same,IC70,CWR22R [19],3.11 µM
same,T/C,LNCaP [20],91%
same,T/C,LNCaP [21],87%
same,T/C,CWR22R [22],5%
same,T/C,DU-145 [23],115%
same,T/C,VCaP [24],91%
same,T/C,CWR22R [25],108%
same,T/C,DU-145 [26],108%
same,IC50,DU-145 [27],6.8 µM
same,IC70,DU-145 [27],7.99 µM
same,T/C,CWR22R [28],115%
same,T/C,DU-145 [29],3%
same,T/C,CWR22R [30],29%
same,T/C,VCaP [31],19%
same,T/C,CWR22R [32],109%
CC(O)(COc1cccc(S(F)(F)(F)(F)F)c1)C(=O)Nc1cc(C(F)(F)F)cc(C(F)(F)F)c1 (racemic),T/C,LNCaP [1],18%
same,T/C,LNCaP [2],83%
same,T/C,CWR22R [3],94%
same,T/C,VCaP [4],92%
same,T/C,DU-145 [5],0%
same,T/C,DU-145 [6],104%
same,T/C,CWR22R [7],12%
same,T/C,VCaP [8],34%
same,T/C,LNCaP [9],2%
same,T/C,CWR22R [10],2%
same,IC50,VCaP [11],2.7 µM
same,IC70,VCaP [11],5.41 µM
same,T/C,VCaP [12],92%
same,T/C,LNCaP [13],2%
same,T/C,LNCaP [14],93%
same,T/C,LNCaP [15],89%
same,T/C,VCaP [16],111%
same,T/C,DU-145 [17],105%
same,T/C,VCaP [18],88%
same,IC50,CWR22R [19],2.3 µM
same,IC70,CWR22R [19],3.17 µM
same,T/C,LNCaP [20],88%
same,T/C,LNCaP [21],83%
same,T/C,CWR22R [22],2%
same,T/C,DU-145 [23],120%
same,T/C,VCaP [24],99%
same,T/C,CWR22R [25],101%
same,T/C,DU-145 [26],101%
same,IC50,DU-145 [27],5.7 µM
same,IC70,DU-145 [27],6.66 µM
same,T/C,CWR22R [28],109%
same,T/C,DU-145 [29],3%
same,T/C,CWR22R [30],29%
same,T/C,VCaP [31],32%
same,T/C,CWR22R [32],105%
